Consider 18 molecules from ChEMBL document CHEMBL1121910, “N-(Methanesulfonyl)-16-phenoxyprostaglandincarboxamides: tissue-selective, uterine stimulants” (1981).

In assay [1] the test system is Canis familiaris. Description: Compound versus PGE-2 (0.1 ug/kg, iv) was tested for effects on blood pressure in anesthetized dogs; Depressor. Format: functional, Canis lupus familiaris. In short, it runs like this:
(§1)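 Anesthetized dogs responsive to PGE2 (at least two per compound); iv dosing. Blood pressure threshold dose expressed relative to PGE2 reference at 0.1 μg/kg iv; direction noted as depressor (−) or pressor (+).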

Assay [2] deals with Cavia porcellus. Briefly: Relative ability to cause abortion in conscious guinea pigs compared to PGE-2. Format: functional.
In assay [3] the test system is Cavia porcellus. Description: Percent protection against histamine-induced bronchoconstriction in conscious guinea pig. The class given is functional. Set-up: concentration or dose not given beside the values.
For assay [4], the species on record is Cavia porcellus. Briefly: Relative spasmogenic potency in an in vitro guinea pig uteri assay. The class given is functional.
Assay [5] deals with Rattus norvegicus. Briefly: Relative potency (50 ug/kg) for inhibition of pentagastrin-stimulated gastric acid secretion in anesthetized rats. The class given is functional, Stomach.
For assay [6], the system named is Mus musculus. Briefly: Relative potency of compound versus PGE-2 (0.3-3.0mg/mL, iv) for induction of diarrhoea in conscious mice; NE = no effect at one tenth the minimum effective dose for PGE-2. Format: functional, organism-based.
The test system of assay [7] is Canis familiaris. Briefly: Compound versus PGE-2 (0.1 ug/kg, iv) was tested for effects on blood pressure in anesthetized dogs. The class given is functional, Canis lupus familiaris. In short, it runs like this:
as §1

Assay [8] deals with Mus musculus. Description: Relative potency of compound versus PGE-2 (0.3-3.0mg/mL, iv)for induction of diarrhoea in conscious mice. The class given is functional. The procedure, abridged:
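Groups of six conscious mice, iv. Relative potency was estimated from concentration-response curves for diarrhea induction against PGE2 given at 0.3–3.0 mg/kg iv.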

The test system of assay [9] is Canis familiaris. Briefly: Compound versus PGE-2 (0.1 ug/kg, iv) was tested for effects on blood pressure in anesthetized dogs; Pressor. Format: functional, Canis lupus familiaris. In short, it runs like this: as §1
The test system of assay [10] is Mus musculus. Description: Relative potency of compound versus PGE-2 (0.3-3.0mg/mL, iv) for induction of diarrhoea in conscious mice; Depressor. The class given is functional.
The test system of assay [11] is Mus musculus. Description: Relative potency of compound versus PGE-2 (0.3-3.0mg/mL, iv) for induction of diarrhoea in conscious mice; NE = no effect at 10 times the ED50 for PGE-2. The class given is functional, organism-based.

Turning to `CS(=O)(=O)NC(=O)CCC/C=C\C[C@H]1C(=O)C[C@@H](O)C1/C=C/[C@@H](O)COc1ccc(Cl)cc1` (stereo not given in full), the Relative potency was found to be 0.5 in [1], 10000 in assay [2], 90 in assay [4] and 1200 in [5]. In assay [3], this molecule yielded a Protection of 9%.
Regarding `CS(=O)(=O)NC(=O)CCC/C=C\C[C@H]1C(=O)C[C@@H](O)C1/C=C/[C@@H](O)COc1cccc(C(F)(F)F)c1` (stereo not given in full), the Relative potency result in assay [6] was “No effect”; in assay [2], under 100; in assay [4] it was 0.5; in [7] it was under 0.5. This molecule also yielded a Protection in assay [3] of 16%.
Regarding `CS(=O)(=O)NC(=O)CCC/C=C\CC1=C(/C=C/[C@@H](O)COc2ccccc2)CCC1=O`, the Relative potency is given as under 100 in [2], 60 in assay [8], 1.2 in [4] and 80 in assay [5]. This molecule also gave a Protection in [3] of 0%. In addition, the Relative threshold dose in [9] is 10.
As to `CS(=O)(=O)NC(=O)CCC/C=C\C[C@H]1C(=O)C[C@@H](O)C1/C=C/[C@@H](O)CCc1ccccc1` (stereo not given in full), the Relative potency in [10] is 2.5; in [2], under 100; in assay [4] it was 75; in assay [7], 2.5. Besides, the Protection in [3] was 0%.
For `COc1ccc(OC[C@H](O)/C=C/C2[C@H](O)CC(=O)[C@@H]2C/C=C\CCCC(=O)NS(C)(=O)=O)cc1` (stereo not given in full), the Relative potency in assay [2] was under 1000; in assay [4] it was 10; in assay [5], 600; in [7] it was under 0.5. Also, the Protection in [3] is given as 13%.
With `CCS(=O)(=O)NC(=O)CCC/C=C\C[C@H]1C(=O)C[C@@H](O)C1/C=C/[C@@H](O)COc1ccccc1` (stereo not given in full), the Relative potency in assay [1] is listed as 1; in assay [2], 3000; in [4] it was 85. Further, the Protection in [3] came to 9%.
Regarding `CCCCC(C)(C)[C@H](O)/C=C/C1[C@H](O)CC(=O)[C@@H]1C/C=C\CCCC(=O)O` (stereo not given in full), the Relative threshold dose in assay [1] was found to be 10. Moreover, the Relative potency is reported as under 100 in [2], 5300 in assay [8], 33 in assay [4] and 400 in assay [5]. Further, the Protection in [3] is given as 41%.
`CS(=O)(=O)NC(=O)CCC/C=C\C[C@H]1C(=O)C[C@@H](O)C1/C=C/[C@@H](O)COc1cccc(Cl)c1` (stereo not given in full): the Relative potency is recorded as 1000 in assay [2], 46 in assay [4] and 140 in assay [5]. The molecule also returned a Protection in assay [3] of 28%.
As for `Cc1cccc(OC[C@H](O)/C=C/C2[C@H](O)CC(=O)[C@@H]2C/C=C\CCCC(=O)NS(C)(=O)=O)c1` (stereo not given in full), the Relative potency in assay [1] is 0.5; in [6], “No effect”; in [2], under 1000; in [4], 4; in assay [5], 125. This molecule showed a Protection in assay [3] of 44%.
Consider `CCCCC[C@H](O)/C=C/[C@H]1[C@H](O)CC(=O)[C@@H]1C/C=C\CCCC(=O)O` [DINOPROSTONE], for which the Relative potency in assay [2], in assay [8], in assay [4] and in [5] was 100 in each case. In [3], this molecule registered a Protection of 100%.
Turning to `COc1cccc(OC[C@H](O)/C=C/C2[C@H](O)CC(=O)[C@@H]2C/C=C\CCCC(=O)NS(C)(=O)=O)c1` (stereo not given in full), the Relative potency in assay [2] was under 1000; in [11] it was “No effect”; in [4] it was 1; in [5], 0; in [7] it was under 0.5. The molecule further had a Protection in assay [3] of 25%.
Turning to `CS(=O)(=O)NC(=O)CCC/C=C\C[C@H]1C(=O)C[C@@H](O)C1/C=C/[C@@H](O)COc1cccs1` (stereo not given in full), the figures for the Relative potency in assay [2], in assay [4] and in assay [7] were 300, 50 and 0.5, respectively. Also, the Protection in assay [3] is listed as 28%.
In the case of `CS(=O)(=O)NC(=O)CCC/C=C\C[C@H]1C(=O)C[C@@H](O)C1/C=C/[C@@H](O)COc1ccc(F)cc1` (stereo not given in full), the Relative potency was 3000 in [2] and 120 in [4]. The Protection in assay [3] was 3%.
With `CS(=O)(=O)NC(=O)CCC/C=C\C[C@@H]1C(/C=C/[C@@H](O)COc2ccccc2)[C@H](O)C[C@@H]1O` (stereo not given in full), the Relative potency in [2] is reported as 1000; in assay [4], 10; in assay [7], 10. For the same molecule, in assay [3], the Protection is on record as 3%.
`O=C(CCC/C=C\C[C@H]1C(=O)C[C@@H](O)C1/C=C/[C@@H](O)COc1ccccc1)NS(=O)(=O)c1ccccc1` (stereo not given in full): the Relative potency in [2] is reported as 1000; in [4], 5; in assay [5] it was 370; in assay [7] it was under 0.5. In addition, the Protection in assay [3] was determined as 13%.
Molecule `O=C(O)CCC/C=C\C[C@H]1C(=O)C[C@@H](O)C1/C=C/[C@@H](O)COc1ccccc1` (stereo not given in full) registered a Relative threshold dose in assay [1] of 10. The Relative potency was 300 in assay [2], 150 in [8], 75 in [4] and 530 in [5]. In [3], the Protection is listed as 9%.
Turning to `CS(=O)(=O)NC(=O)CCC/C=C\C[C@H]1C(=O)C[C@@H](O)[C@@H]1/C=C/[C@@H](O)COc1ccccc1` [SULPROSTONE], the Relative potency in assay [1] amounted to 0.5; in [2], 3000; in assay [4] it was 115; in [5], 450. The Protection in assay [3] amounted to 10%.
For the molecule `CS(=O)(=O)NC(=O)CCC/C=C\C[C@H]1C(=O)C=CC1/C=C/[C@@H](O)COc1ccccc1` (stereo not given in full), the Relative threshold dose in [1] was found to be 2.5. Further, the Relative potency is listed as under 100 in assay [2], 10 in [8], 0.2 in assay [4] and 200 in assay [5]. Also, the Protection in assay [3] came to 9%.
